Test results taken from ChEMBL document CHEMBL4190362, “Synthesis, biological evaluation and quantitative structure-active relationships of 1,3-thiazolidin-4-one derivatives. A promising chemical scaffold endowed with high antifungal potency and low cytotoxicity” (Eur J Med Chem, 2017).

Assays:
Type in all cases: functional
[1] = tested on: Staphylococcus aureus; assay: Antibacterial activity against Staphylococcus aureus assessed as inhibition of microbial growth incubated for 18 to 22 hrs by broth microdilution method
Procedure, shortened: (§1)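 Broth microdilution in Mueller-Hinton II broth following NCCLS recommendations; compounds dissolved in DMSO.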

[2] = tested on: Nakaseomyces glabratus; assay: Antifungal activity against Candida glabrata clinical isolates assessed as inhibition of microbial growth incubated for 24 hrs by broth microdilution method
Procedure, shortened: (§2)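 Twenty-two clinical Candida isolates (8 C. albicans, 4 C. glabrata, 3 C. tropicalis, 3 C. krusei, 2 C. parapsilosis, 2 C. sake) were identified by colony morphology and biochemistry and subcultured at 35 °C for purity. Compounds were dissolved in DMSO and tested by broth microdilution in Sabouraud dextrose broth per NCCLS/CLSI/EUCAST guidance. Values are geometric mean MIC per species (µg/mL).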

[3] = tested on: Proteus mirabilis; assay: Antibacterial activity against Proteus mirabilis assessed as inhibition of microbial growth incubated for 18 to 22 hrs by broth microdilution method; procedure, shortened: as §1
[4] = tested on: Candida albicans; assay: Antifungal activity against Candida albicans clinical isolates assessed as inhibition of microbial growth incubated for 24 hrs by broth microdilution method; procedure, shortened: as §2
[5] = tested on: Enterobacter; assay: Antibacterial activity against Enterobacter spp. assessed as inhibition of microbial growth incubated for 18 to 22 hrs by broth microdilution method; procedure, shortened: as §1
[6] = tested on: Klebsiella oxytoca; assay: Antibacterial activity against Klebsiella oxytoca assessed as inhibition of microbial growth incubated for 18 to 22 hrs by broth microdilution method; procedure, shortened: as §1
[7] = tested on: [Candida] sake; assay: Antifungal activity against Candida sake clinical isolates assessed as inhibition of microbial growth incubated for 24 hrs by broth microdilution method; conditions: Fermentozyma sake; procedure, shortened: as §2
[8] = tested on: Candida parapsilosis; assay: Antifungal activity against Candida parapsilosis clinical isolates assessed as inhibition of microbial growth incubated for 24 hrs by broth microdilution method; conditions: Lodderomyces parapsilosis; procedure, shortened: as §2
[9] = tested on: Pichia kudriavzevii; assay: Antifungal activity against Candida krusei clinical isolates assessed as inhibition of microbial growth incubated for 24 hrs by broth microdilution method; procedure, shortened: as §2
[10] = tested on: Enterococcus faecalis; assay: Antibacterial activity against Streptococcus faecalis assessed as inhibition of microbial growth incubated for 18 to 22 hrs by broth microdilution method; procedure, shortened: as §1
[11] = tested on: Staphylococcus warneri; assay: Antibacterial activity against Staphylococcus warneri assessed as inhibition of microbial growth incubated for 18 to 22 hrs by broth microdilution method; procedure, shortened: as §1
[12] = tested on: Candida tropicalis; assay: Antifungal activity against Candida tropicalis clinical isolates assessed as inhibition of microbial growth incubated for 24 hrs by broth microdilution method; procedure, shortened: as §2
[13] = tested on: Escherichia coli; assay: Antibacterial activity against Escherichia coli assessed as inhibition of microbial growth incubated for 18 to 22 hrs by broth microdilution method; procedure, shortened: as §1

| Compound | MIC [1] | MIC [2] | MIC [3] | MIC [4] | MIC [5] | MIC [6] | MIC [7] | MIC [8] | MIC [9] | MIC [10] | MIC [11] | MIC [12] | MIC [13] |
| --- | --- | --- | --- | --- | --- | --- | --- | --- | --- | --- | --- | --- | --- |
| CCC/C(C)=N\N=C1\SCC(=O)N1Cc1ccccc1 | ≥ 256 µg/mL | 2 µg/mL | ≥ 256 µg/mL | 8 µg/mL | ≥ 256 µg/mL | ≥ 256 µg/mL | 32 µg/mL | 8 µg/mL | 16 µg/mL | ≥ 256 µg/mL | ≥ 256 µg/mL | 8 µg/mL | ≥ 256 µg/mL |
| C=CCC/C(C)=N\N=C1\SCC(=O)N1Cc1ccccc1 | ≥ 256 µg/mL | 2 µg/mL | ≥ 256 µg/mL | 8 µg/mL | ≥ 256 µg/mL | ≥ 256 µg/mL | 8 µg/mL | 8 µg/mL | 8 µg/mL | ≥ 256 µg/mL | ≥ 256 µg/mL | 8 µg/mL | ≥ 256 µg/mL |
| C/C(=N/N=C1/SCC(=O)N1Cc1ccccc1)C1CC1 | ≥ 256 µg/mL | 4 µg/mL | ≥ 256 µg/mL | 2 µg/mL | ≥ 256 µg/mL | ≥ 256 µg/mL | 2 µg/mL | 2 µg/mL | 2 µg/mL | ≥ 256 µg/mL | ≥ 256 µg/mL | 2 µg/mL | ≥ 256 µg/mL |
| CC(C)=N/N=C1/SCC(=O)N1Cc1ccccc1 | ≥ 256 µg/mL | 256 µg/mL | ≥ 256 µg/mL | 256 µg/mL | ≥ 256 µg/mL | ≥ 256 µg/mL | 256 µg/mL | 256 µg/mL | 256 µg/mL | ≥ 256 µg/mL | ≥ 256 µg/mL | 256 µg/mL | ≥ 256 µg/mL |
| CCC(CC)=N/N=C1/SCC(=O)N1Cc1ccccc1 | ≥ 256 µg/mL | 2 µg/mL | ≥ 256 µg/mL | 32 µg/mL | ≥ 256 µg/mL | ≥ 256 µg/mL | 8 µg/mL | 8 µg/mL | 8 µg/mL | ≥ 256 µg/mL | ≥ 256 µg/mL | 32 µg/mL | ≥ 256 µg/mL |
| CCC/C(CC)=N\N=C1\SCC(=O)N1Cc1ccccc1 | ≥ 256 µg/mL | 4 µg/mL | ≥ 256 µg/mL | 4 µg/mL | ≥ 256 µg/mL | ≥ 256 µg/mL | 8 µg/mL | 8 µg/mL | 4 µg/mL | ≥ 256 µg/mL | ≥ 256 µg/mL | 4 µg/mL | ≥ 256 µg/mL |
| C/C(CC(C)C)=N/N=C1/SCC(=O)N1Cc1ccccc1 | ≥ 256 µg/mL | 8 µg/mL | ≥ 256 µg/mL | 8 µg/mL | ≥ 256 µg/mL | ≥ 256 µg/mL | 16 µg/mL | 16 µg/mL | 16 µg/mL | ≥ 256 µg/mL | ≥ 256 µg/mL | 16 µg/mL | ≥ 256 µg/mL |
| CCCC/C(CC)=N\N=C1\SCC(=O)N1Cc1ccccc1 | ≥ 256 µg/mL | 32 µg/mL | ≥ 256 µg/mL | 128 µg/mL | ≥ 256 µg/mL | ≥ 256 µg/mL | 4 µg/mL | 8 µg/mL | 4 µg/mL | ≥ 256 µg/mL | ≥ 256 µg/mL | 16 µg/mL | ≥ 256 µg/mL |
| CC/C(C)=N\N=C1\SCC(=O)N1Cc1ccccc1 | ≥ 256 µg/mL | 16 µg/mL | ≥ 256 µg/mL | 8 µg/mL | ≥ 256 µg/mL | ≥ 256 µg/mL | 32 µg/mL | 8 µg/mL | 16 µg/mL | ≥ 256 µg/mL | ≥ 256 µg/mL | 8 µg/mL | ≥ 256 µg/mL |
| CCCCCC/C(C)=N\N=C1\SCC(=O)N1Cc1ccccc1 | ≥ 256 µg/mL | 8 µg/mL | ≥ 256 µg/mL | 8 µg/mL | ≥ 256 µg/mL | ≥ 256 µg/mL | 16 µg/mL | 16 µg/mL | 16 µg/mL | ≥ 256 µg/mL | ≥ 256 µg/mL | 16 µg/mL | ≥ 256 µg/mL |
| CCCCC/C(C)=N\N=C1\SCC(=O)N1Cc1ccccc1 | ≥ 256 µg/mL | 8 µg/mL | ≥ 256 µg/mL | 8 µg/mL | ≥ 256 µg/mL | ≥ 256 µg/mL | 16 µg/mL | 16 µg/mL | 16 µg/mL | ≥ 256 µg/mL | ≥ 256 µg/mL | 16 µg/mL | ≥ 256 µg/mL |
| CC(C)=C/C(C)=N\N=C1\SCC(=O)N1Cc1ccccc1 | ≥ 256 µg/mL | 2 µg/mL | ≥ 256 µg/mL | 128 µg/mL | ≥ 256 µg/mL | ≥ 256 µg/mL | 8 µg/mL | 8 µg/mL | 8 µg/mL | ≥ 256 µg/mL | ≥ 256 µg/mL | 128 µg/mL | ≥ 256 µg/mL |
| CCCC/C(C)=N\N=C1\SCC(=O)N1Cc1ccccc1 | ≥ 256 µg/mL | 2 µg/mL | ≥ 256 µg/mL | 2 µg/mL | ≥ 256 µg/mL | ≥ 256 µg/mL | 4 µg/mL | 2 µg/mL | 2 µg/mL | ≥ 256 µg/mL | ≥ 256 µg/mL | 2 µg/mL | ≥ 256 µg/mL |
| C[C@@H]1[C@H](O)[C@@H](C)/C=C/C=C/C=C/C=C/C=C/C=C/C=C/[C@H](O[C@@H]2O[C@H](C)[C@@H](O)[C@H](N)[C@@H]2O)C[C@@H]2O[C@](O)(C[C@@H](O)C[C@@H](O)[C@H](O)CC[C@@H](O)C[C@@H](O)CC(=O)O[C@H]1C)C[C@H](O)[C@H]2C(=O)O [AMPHOTERICIN B] | – | 4 µg/mL | – | 4 µg/mL | – | – | 2 µg/mL | 2 µg/mL | 4 µg/mL | – | – | 2 µg/mL | – |
| OC(Cn1cncn1)(Cn1cncn1)c1ccc(F)cc1F [FLUCONAZOLE] | – | 2 µg/mL | – | 2 µg/mL | – | – | 2 µg/mL | 2 µg/mL | 2 µg/mL | – | – | 2 µg/mL | – |
| CC(=O)N1CCN(c2ccc(OCC3COC(Cn4ccnc4)(c4ccc(Cl)cc4Cl)O3)cc2)CC1 (centres undefined) [KETOCONAZOLE] | – | 2 µg/mL | – | 2 µg/mL | – | – | 4 µg/mL | 2 µg/mL | 4 µg/mL | – | – | 2 µg/mL | – |
| Clc1ccc(COC(Cn2ccnc2)c2ccc(Cl)cc2Cl)c(Cl)c1 (centres undefined) [MICONAZOLE] | – | 4 µg/mL | – | 2 µg/mL | – | – | 2 µg/mL | 4 µg/mL | 4 µg/mL | – | – | 2 µg/mL | – |
| Clc1ccc(C(Cn2ccnc2)OCc2ccsc2Cl)c(Cl)c1 (centres undefined) [TIOCONAZOLE] | – | 4 µg/mL | – | 8 µg/mL | – | – | 4 µg/mL | 8 µg/mL | 8 µg/mL | – | – | 8 µg/mL | – |
